Laboratory results taken from ChEMBL document CHEMBL1667819, “Aminopyridinecarboxamide-based inhaled IKK-2 inhibitors for asthma and COPD: Structure-activity relationship” (Bioorg Med Chem, 2011).

Key:
[1] = biological target: T1, Inhibitor of nuclear factor kappa-B kinase subunit beta (Homo sapiens, UniProt O14920); assay: Inhibition of human recombinant IKK2
T1 sequence (O14920 whole entry): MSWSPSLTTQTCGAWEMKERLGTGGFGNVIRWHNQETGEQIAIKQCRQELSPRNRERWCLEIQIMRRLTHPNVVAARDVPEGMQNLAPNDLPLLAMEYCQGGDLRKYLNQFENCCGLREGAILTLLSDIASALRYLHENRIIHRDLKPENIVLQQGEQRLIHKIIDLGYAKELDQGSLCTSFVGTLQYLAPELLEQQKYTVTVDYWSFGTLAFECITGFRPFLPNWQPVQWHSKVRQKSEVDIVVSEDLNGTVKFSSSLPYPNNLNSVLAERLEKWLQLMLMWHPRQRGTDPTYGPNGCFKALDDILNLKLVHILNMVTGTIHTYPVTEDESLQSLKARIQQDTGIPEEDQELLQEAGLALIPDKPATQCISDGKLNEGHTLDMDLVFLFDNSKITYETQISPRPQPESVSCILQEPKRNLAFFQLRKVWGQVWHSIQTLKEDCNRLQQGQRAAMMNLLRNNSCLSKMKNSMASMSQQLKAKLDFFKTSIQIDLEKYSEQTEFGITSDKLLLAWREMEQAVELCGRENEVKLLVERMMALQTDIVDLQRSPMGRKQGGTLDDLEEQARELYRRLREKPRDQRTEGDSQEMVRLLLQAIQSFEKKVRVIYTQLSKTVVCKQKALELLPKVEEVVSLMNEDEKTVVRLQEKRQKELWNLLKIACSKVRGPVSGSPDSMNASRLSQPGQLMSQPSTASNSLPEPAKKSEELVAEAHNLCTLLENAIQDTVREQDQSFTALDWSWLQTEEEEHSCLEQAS

[2] = test system: PBMC; assay: Inhibition of LPS-stimulated TNFalpha release in human PBMC; assay type: functional, cell-based
In short: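 PBMC were Ficoll-isolated from heparinized blood of healthy donors and plated at 2.5 × 10⁵ cells/well in RPMI 1640 with 5% FBS and penicillin–streptomycin. Cells were preincubated with compound for 1 h, then stimulated with LPS (20 ng/ml) for 16 h. Supernatant TNFα was measured by ELISA, and IC50 is the mean of ≥3 experiments.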

[3] = biological target: T2, Inhibitor of nuclear factor kappa-B kinase subunit beta (Homo sapiens) (UniProt O14920); assay: Binding affinity to human recombinant IKK2 assessed as half life
T2 sequence (whole entry): T1 sequence (O14920 whole entry)

[4] = Half life in human liver microsomes
[5] = biological target: Voltage-gated inwardly rectifying potassium channel KCNH2 (Homo sapiens, UniProt Q12809); assay: Displacement of dofetilide from human ERG transfected in HEK293 cells by fluorescence polarization assay
Chain of Voltage-gated inwardly rectifying potassium channel KCNH2 (Q12809 whole entry): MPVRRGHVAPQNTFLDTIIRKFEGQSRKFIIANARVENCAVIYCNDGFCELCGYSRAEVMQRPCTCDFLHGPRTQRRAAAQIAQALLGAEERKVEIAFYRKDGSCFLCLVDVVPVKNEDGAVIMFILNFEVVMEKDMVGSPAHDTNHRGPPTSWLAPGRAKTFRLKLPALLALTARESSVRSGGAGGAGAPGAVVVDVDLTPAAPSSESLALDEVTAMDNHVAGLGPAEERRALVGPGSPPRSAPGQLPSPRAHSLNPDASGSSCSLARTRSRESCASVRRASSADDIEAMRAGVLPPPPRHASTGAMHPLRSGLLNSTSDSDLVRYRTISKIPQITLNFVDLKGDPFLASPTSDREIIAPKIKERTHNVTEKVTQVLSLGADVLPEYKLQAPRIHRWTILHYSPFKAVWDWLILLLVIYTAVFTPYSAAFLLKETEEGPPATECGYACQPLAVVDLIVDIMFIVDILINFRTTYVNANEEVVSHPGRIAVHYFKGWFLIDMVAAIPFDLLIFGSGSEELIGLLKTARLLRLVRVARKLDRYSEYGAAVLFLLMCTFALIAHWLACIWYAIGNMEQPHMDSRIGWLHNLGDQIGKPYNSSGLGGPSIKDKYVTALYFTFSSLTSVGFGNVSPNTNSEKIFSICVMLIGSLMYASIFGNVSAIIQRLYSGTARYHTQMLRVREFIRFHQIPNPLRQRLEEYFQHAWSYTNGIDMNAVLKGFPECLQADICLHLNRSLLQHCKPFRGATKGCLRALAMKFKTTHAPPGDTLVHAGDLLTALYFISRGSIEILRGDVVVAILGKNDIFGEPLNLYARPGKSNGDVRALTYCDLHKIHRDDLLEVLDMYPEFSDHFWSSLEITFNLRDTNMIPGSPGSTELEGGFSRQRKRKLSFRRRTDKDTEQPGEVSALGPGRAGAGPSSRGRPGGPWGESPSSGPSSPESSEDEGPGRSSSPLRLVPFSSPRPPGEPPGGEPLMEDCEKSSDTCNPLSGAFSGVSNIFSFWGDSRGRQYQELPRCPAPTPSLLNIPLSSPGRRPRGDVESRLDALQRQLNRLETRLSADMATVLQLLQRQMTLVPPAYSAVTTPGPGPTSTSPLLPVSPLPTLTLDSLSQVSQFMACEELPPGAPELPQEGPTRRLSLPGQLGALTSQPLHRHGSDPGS
In short: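 Competition binding used membranes from HEK-293 cells transfected with hERG. Test compound competed with Cy3B-tagged N-desmethyl dofetilide for channel binding, with fluorescence polarization read-out. Values are given as % of effect.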

[6] = biological target: T2, Inhibitor of nuclear factor kappa-B kinase subunit beta (Homo sapiens); assay: Binding affinity to human IKK2 in PBMC assessed as half life by cell-based assay
In short: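 Cryopreserved PBMC were thawed and plated, then exposed to compound for 1 h. Compound was removed by four spin-and-aspirate washes, and an unwashed plate served as control. Loss of inhibition after washout gave the cellular half-life.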

Compound | IC50 [1] [nM] | IC50 [2] [nM] | T1/2 [3] [h] | half-life ([4]; microsomes) [h] | inhibition (INH) [5] [%] | T1/2 [6] [h] | half-life ([4]; liver microsomes) [h]
COc1ccc(-n2nc(C(N)=O)c3c2-c2cc(NC(=O)c4cc(N5CCN(C)CC5)ncc4Cl)ccc2CC3)cc1 | 6.1 | 33 | – | – | – | – | –
CN(C)CCCNC(=O)Cn1cc(CN2CCN(c3cc(C(=O)Nc4ccc5c(c4)-c4c(c(C(N)=O)nn4-c4ccc(F)cc4)CC5)c(Cl)cn3)CC2)cn1 | 3.3 | 26 | 6 | 0.6 | 34 | – | –
CN(C)C(=O)Cn1cc(CN2CCN(c3cc(C(=O)Nc4ccc5c(c4)-c4c(c(C(N)=O)nn4-c4ccc(F)cc4)CC5)c(Cl)cn3)CC2)cn1 | 2.3 | 13 | 5 | – | 50 | < 4 | 0.133
COCCN1CCN(c2cc(C(=O)Nc3ccc4c(c3)-c3c(c(C(N)=O)nn3-c3ccc(F)cc3)CC4)c(Cl)cn2)CC1 | 1.9 | 8 | 0.6 | – | – | – | –
COCCCn1cc(CN2CCN(c3cc(C(=O)Nc4ccc5c(c4)-c4c(c(C(N)=O)nn4-c4ccc(F)cc4)CC5)c(Cl)cn3)CC2)cn1 | 2.8 | 16 | 4 | – | 76 | > 4 | 0.05
CN1CCN(c2cc(C(=O)Nc3ccc4c(c3)-c3c(c(C(N)=O)nn3-c3ccc(Cl)c(O)c3)CC4)c(Cl)cn2)CC1 | 2.2 | – | 1 | – | – | – | –
CN1CCN(c2cc(C(=O)Nc3ccc4c(c3)-c3c(c(C(N)=O)nn3-c3cccc(O)c3)CC4)c(Cl)cn2)CC1 | 1.2 | 89 | 1 | – | – | – | –
CN(C)CCCn1cc(CN2CCN(c3cc(C(=O)Nc4ccc5c(c4)-c4c(c(C(N)=O)nn4-c4ccc(F)cc4)CC5)c(Cl)cn3)CC2)cn1 | 3.7 | 12 | 4 | – | 42 | > 4 | 0.183
CN1CCN(c2cc(C(=O)Nc3ccc4c(c3)-c3c(c(C(N)=O)nn3-c3ccc(O)c(Cl)c3)CC4)c(Cl)cn2)CC1 | 2.8 | 46 | 1 | – | – | – | –
COCCNC(=O)Cn1cc(CN2CCN(c3cc(C(=O)Nc4ccc5c(c4)-c4c(c(C(N)=O)nn4-c4ccc(F)cc4)CC5)c(Cl)cn3)CC2)cn1 | 1.3 | 10 | 6 | – | 58 | > 4 | 0.05
N#CCCn1cc(CN2CCN(c3cc(C(=O)Nc4ccc5c(c4)-c4c(c(C(N)=O)nn4-c4ccc(F)cc4)CC5)c(Cl)cn3)CC2)cn1 | 7.6 | 9 | 5 | – | 98 | > 4 | 0.1
CN1CCN(c2cc(C(=O)Nc3ccc4c(c3)-c3c(c(C(N)=O)nn3-c3ccc(F)c(F)c3)CC4)c(Cl)cn2)CC1 | 10 | 65 | – | – | – | – | –
Cn1cc(CN2CCN(c3cc(C(=O)Nc4ccc5c(c4)-c4c(c(C(N)=O)nn4-c4ccc(F)cc4)CC5)c(Cl)cn3)CC2)cn1 | 3 | 11 | 4 | – | 91 | – | 0.283
NC(=O)c1nn(-c2ccc(F)cc2)c2c1CCc1ccc(NC(=O)c3cc(N4CCN(Cc5cnn(CC(=O)O)c5)CC4)ncc3Cl)cc1-2 | 0.5 | 221 | – | – | 29 | – | 2
CCOC(=O)CCn1cc(CN2CCN(c3cc(C(=O)Nc4ccc5c(c4)-c4c(c(C(N)=O)nn4-c4ccc(F)cc4)CC5)c(Cl)cn3)CC2)cn1 | 4.7 | 14 | 6 | – | 90 | > 4 | 0.05
CCOC(=O)Cn1cc(CN2CCN(c3cc(C(=O)Nc4ccc5c(c4)-c4c(c(C(N)=O)nn4-c4cccc(F)c4)CC5)c(Cl)cn3)CC2)cn1 | 5 | 9 | 5 | – | 78 | > 4 | 0.05
Cn1cc(CN2CCN(c3cc(C(=O)Nc4ccc5c(c4)-c4c(c(C(N)=O)nn4-c4cccc(F)c4)CC5)c(Cl)cn3)CC2)cn1 | – | 14 | 3 | 0.233 | 83 | – | –
NC(=O)c1nn(-c2ccc(F)cc2)c2c1CCc1ccc(NC(=O)c3cc(N4CCN(Cc5cnn(CC(=O)N(CCO)CCO)c5)CC4)ncc3Cl)cc1-2 | 10.2 | 474 | 4 | – | -1 | > 4 | –

Compound | IC50 [1] [nM] | IC50 [2] [nM] | T1/2 [3] [h] | half-life ([4]; microsomes) [h] | inhibition (INH) [5] [%] | T1/2 [6] [h] | half-life ([4]; liver microsomes) [h]
COC(=O)Cn1cc(CN2CCN(c3cc(C(=O)Nc4ccc5c(c4)-c4c(c(C(N)=O)nn4-c4ccc(F)cc4)CC5)c(Cl)cn3)CC2)cn1 | 1.1 | 54 | 6 | – | 24 | – | –
Cn1cc(CN2CCN(c3cc(C(=O)Nc4ccc5c(c4)-c4c(c(C(N)=O)nn4-c4ccc(F)cc4)CC5)c(Cl)cn3)C(C(=O)O)C2)cn1 (centres undefined) | 0.5 | 529 | 4.2 | – | – | – | –
NC(=O)c1nn(-c2ccc(F)cc2)c2c1CCc1ccc(NC(=O)c3cc(N4CCN(Cc5cnn(CCCO)c5)CC4)ncc3Cl)cc1-2 | 2.2 | 15 | 5 | 0.15 | 49 | > 4 | –
C[C@H]1CN(c2cc(C(=O)Nc3ccc4c(c3)-c3c(c(C(N)=O)nn3-c3ccc(F)cc3)CC4)c(Cl)cn2)CCN1Cc1cnn(C)c1 | 3.5 | 9 | 6 | – | – | – | –
Cc1c(CN2CCN(c3cc(C(=O)Nc4ccc5c(c4)-c4c(c(C(N)=O)nn4-c4ccc(F)cc4)CC5)c(Cl)cn3)CC2)cnn1C | 2.8 | 67 | 8 | – | – | – | –
NC(=O)c1nn(-c2ccc(F)cc2)c2c1CCc1ccc(NC(=O)c3cc(N4CCC(O)CC4)ncc3Cl)cc1-2 | 0.6 | 15 | 0.1 | – | – | – | –
Cn1cc(CN2CCN(c3cc(C(=O)Nc4ccc5c(c4)-c4c(c(C(N)=O)nn4-c4ccc(F)cc4)CC5)c(Cl)cn3)CC2C(=O)O)cn1 (centres undefined) | 3.9 | 432 | 0.3 | – | – | – | –
Cc1nn(C)cc1CN1CCN(c2cc(C(=O)Nc3ccc4c(c3)-c3c(c(C(N)=O)nn3-c3ccc(F)cc3)CC4)c(Cl)cn2)CC1 | 4.3 | 118 | 8 | – | – | – | –
CN1CCN(c2cc(C(=O)Nc3ccc4c(c3)-c3c(c(C(N)=O)nn3-c3ccc(O)cc3)CC4)c(Cl)cn2)CC1 | 3.5 | 75 | 1 | – | – | – | –
COCCOC(=O)Cn1cc(CN2CCN(c3cc(C(=O)Nc4ccc5c(c4)-c4c(c(C(N)=O)nn4-c4ccc(F)cc4)CC5)c(Cl)cn3)CC2)cn1 | 1.3 | 9 | 4 | – | 66 | > 4 | –
CC(C)NC(=O)Cn1cc(CN2CCN(c3cc(C(=O)Nc4ccc5c(c4)-c4c(c(C(N)=O)nn4-c4ccc(F)cc4)CC5)c(Cl)cn3)CC2)cn1 | 2 | 36 | 5 | – | 94 | – | –
CN1CCN(c2cc(C(=O)Nc3ccc4c(c3)-c3c(c(C(N)=O)nn3-c3ccc(F)cc3)CC4)c(Cl)cn2)CC1 | 1.6 | 39 | 3 | – | – | – | –
CN1CCN(c2cc(C(=O)Nc3ccc4c(c3)-c3c(c(C(N)=O)nn3-c3cccc(F)c3)CC4)c(Cl)cn2)CC1 | 4.8 | 14 | 2 | – | – | – | –
NC(=O)c1nn(-c2ccc(F)cc2)c2c1CCc1ccc(NC(=O)c3cc(N4CCN(Cc5cn[nH]c5)CC4)ncc3Cl)cc1-2 | 1.9 | 16 | 3 | 0.133 | 78 | – | –
Cc1ccc(-n2nc(C(N)=O)c3c2-c2cc(NC(=O)c4cc(N5CCN(C)CC5)ncc4Cl)ccc2CC3)cc1 | 14 | 38 | – | – | – | – | –
COCCNc1cc(C(=O)Nc2ccc3c(c2)-c2c(c(C(N)=O)nn2-c2ccc(F)cc2)CC3)c(Cl)cn1 | 0.6 | 134 | 0.1 | – | – | – | –
CCn1cc(CN2CCN(c3cc(C(=O)Nc4ccc5c(c4)-c4c(c(C(N)=O)nn4-c4ccc(F)cc4)CC5)c(Cl)cn3)CC2)cn1 | 4.2 | 102 | > 8 | – | – | – | –
